According to ChEMBL document CHEMBL1156769, “9-Arylpurines as a novel class of enterovirus inhibitors” (J Med Chem, 2010):

Experiments:
[1] = test system: Coxsackievirus B3; test: Antiviral activity against Coxsackievirus B3 infected in african green monkey Vero cells assessed as reduction of virus-induced cytopathic effect after 3 days by MTS assay; format: functional, organism-based; conditions: Enterovirus B, 72 h
Procedure, shortened: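 CPE-reduction assay in confluent Vero cells. Serial compound dilutions and 100 CCID50 of CVB3 were added, then incubated 3 days at 37 °C until complete CPE in the virus control. Optical density after MTS/PMS was read at 498 nm relative to uninfected untreated cells. EC50 was interpolated linearly; mean ± SD of at least three independent experiments.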

[2] = Cytotoxicity against african green monkey Vero cells after 3 days by Cell titer glo luminescent assay; format: cell-based; conditions: chlorocebus sabaeus
Procedure, shortened: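 Uninfected Vero cells were incubated with serial compound dilutions for three days at 37 °C, using the same setup as the antiviral assay. Survival was measured with the CellTiter-Glo luminescent viability assay. CC50 (50% inhibition of proliferation) was determined by linear interpolation; mean ± SD of at least three independent experiments.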

[3] = Cytotoxicity against african green monkey Vero cells after 3 days by MTS assay; format: cell-based; conditions: chlorocebus sabaeus
Procedure, shortened: (§1)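 Uninfected cultures in the antiviral-assay setup were exposed to serial compound dilutions for three days at 37 °C. Viability was read by the MTS method. CC50, the concentration inhibiting cell proliferation by 50%, was obtained by linear interpolation; mean ± SD of at least three independent experiments.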

[4] = Cytotoxicity against human HeLa cells after 3 days by MTS assay; format: cell-based; procedure, shortened: as §1
[5] = Cytotoxicity against human MRC5 cells after 3 days by MTS assay; format: cell-based; procedure, shortened: as §1
[6] = Antiviral activity against Coxsackievirus A16 G10 infected in human MRC5 cells assessed as reduction of virus induced cytopathic effect after 3 days by MTS assay; format: functional, cell-based, Human coxsackievirus A16 (strain G-10); conditions: Enterovirus A, MRC5, 72 h
Procedure, shortened: (§2)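 Confluent MRC-5 monolayers received serial compound dilutions plus 100 CCID50 of virus and were incubated 3 days at 37 °C, until full CPE appeared in the untreated virus control. Viability was read by MTS/PMS at 498 nm and compared with uninfected, compound-free cells. EC50 (50% CPE inhibition) was obtained by linear interpolation; mean ± SD of at least three independent experiments.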

[7] = test system: Poliovirus 1; test: Antiviral activity against Poliovirus1 sabin infected in Vero cells assessed as reduction of virus induced cytopathic effect after 3 days by MTS assay; format: functional, cell-based; conditions: Enterovirus C, 72 h
Procedure, shortened: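 Vero cells were grown to confluence at 37 °C and then given serial compound dilutions together with 100 CCID₅₀ virus. After 3 days, once virus controls reached full CPE, cell viability was measured by MTS/PMS as absorbance at 498 nm, relative to uninfected untreated wells. EC₅₀ was interpolated linearly as the concentration giving 50% CPE inhibition. Results are the mean ± SD of three or more independent experiments.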

[8] = test system: rhinovirus B14; test: Antiviral activity against Rhinovirus 14 infected in human HeLa-R cells assessed as reduction of virus induced cytopathic effect after 3 days by MTS assay; format: functional, organism-based; conditions: Rhinovirus B, 72 h
Procedure, shortened: (§3)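 Rhinoviruses were cultured in HeLa R cells at 35 °C. Confluent cells received serial compound dilutions and 100 CCID50 of virus until complete CPE developed in the virus control. Survival was quantified by MTS/PMS at 498 nm versus uninfected compound-free cells. EC50 was calculated by linear interpolation; mean ± SD of at least three independent experiments.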

[9] = Antiviral activity against Coxsackie virus A21 Coe infected in human MRC5 cells assessed as reduction of virus induced cytopathic effect after 3 days by MTS assay; format: functional, cell-based, Human coxsackievirus A21 (strain Coe); conditions: Enterovirus C, MRC5, 72 h
Procedure, shortened: (§4)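 Confluent MRC-5 monolayers were cultured at 37 °C and given serial compound dilutions plus 100 CCID₅₀ virus. EC₅₀ (50% CPE inhibition) was found by linear interpolation. Values are the mean ± SD of at least three independent experiments.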

[10] = Antiviral activity against Echovirus 11 Gregory assessed as reduction of virus-induced cytopathic effect after 3 days by MTS assay; format: functional, Echovirus 11 (strain Gregory); procedure, shortened: as §2
[11] = test system: Coxsackievirus A24; test: Antiviral activity against Coxsackie virus A24 infected in human MRC5 cells assessed as reduction of virus induced cytopathic effect after 3 days by MTS assay; format: functional, organism-based; conditions: Enterovirus C, MRC5, 72 h; procedure, shortened: as §4
[12] = Antiviral activity against Echovirus 9 Hill assessed as reduction of virus-induced cytopathic effect after 3 days by MTS assay; format: functional, Echovirus 9 (strain Hill); procedure, shortened: as §2
[13] = test system: rhinovirus A2; test: Antiviral activity against Rhinovirus 2 infected in human HeLa-R cells assessed as reduction of virus induced cytopathic effect after 3 days by MTS assay; format: functional, organism-based; conditions: Rhinovirus A, 72 h; procedure, shortened: as §3
[14] = Antiviral activity against Enterovirus 71 BrCr infected in human RD cells assessed as reduction of virus induced cytopathic effect after 3 days by MTS assay; format: functional, cell-based, Human enterovirus 71 (strain BRCR); conditions: Enterovirus A, 72 h
Procedure, shortened: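 Virus was cultured in RD cells at 37 °C. Confluent cells were given serial compound dilutions with 100 CCID50 of virus for 3 days, until complete CPE in untreated infected controls. Cell viability was measured by MTS/PMS absorbance at 498 nm. EC50 was derived by linear interpolation; mean ± SD of at least three independent experiments.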

Compound | EC50 [1] | EC90 [1] | CC50 at 72 h [3] | further results
OCc1cccc(-n2cnc3c(Cl)ncnc32)c1 | 14.2 µM | 30 µM | > 100 µM | CC50 at 72 h [2]: 200 µM; CC50 at 72 h [4]: 175 µM; CC50 at 72 h [5]: 229 µM
Cc1ncnc2c1ncn2-c1cccc(CO)c1 | > 100 µM | – | > 100 µM | –
CC(C)COc1ccc(-n2cnc3c(Cl)ncnc32)cc1 | > 100 µM | – | > 100 µM | –
CC(=O)c1cccc(-n2nnc3c(Cl)ncnc32)c1 | > 44 µM | – | 44 µM | –
Cc1nc(Cl)c2ncn(-c3cccc(C(C)(C)O)c3)c2n1 | 8 µM | 7.4 µM | > 100 µM | CC50 at 72 h [2]: > 250 µM; CC50 at 72 h [4]: > 250 µM; CC50 at 72 h [5]: > 250 µM
COc1cccc(Cn2cnc3ncnc(Cl)c32)c1 | 75 µM | > 100 µM | > 100 µM | –
O=C(c1ccccc1)c1ccc(-n2cnc3c(Cl)ncnc32)cc1 | 67 µM | 85 µM | > 100 µM | –
CC(=O)c1cc(-n2cnc3c(Cl)ncnc32)ccc1F | 9.3 µM | 15 µM | > 100 µM | –
Clc1ncnc2c1ncn2-c1ccc2c(c1)OCO2 | > 100 µM | – | > 100 µM | –
CNc1ncnc2c1ncn2-c1cccc(CO)c1 | > 100 µM | – | > 100 µM | –
OCc1ccc(-n2cnc3c(Cl)ncnc32)cc1 | 11 µM | 20 µM | > 100 µM | –
CC(=O)c1cccc(-n2cnc3c(Cl)ncnc32)c1 | 7.3 µM | 9.1 µM | > 100 µM | EC50 [6]: 2.7 µM; EC50 [7]: > 100 µM; EC50 [8]: > 100 µM; CC50 at 72 h [2]: > 250 µM; CC50 at 72 h [4]: 144 µM; EC50 [9]: 4.5 µM; EC50 [10]: > 100 µM; CC50 at 72 h [5]: 238 µM; EC50 [11]: 2.7 µM; EC50 [12]: 3.3 µM; EC50 [13]: > 100 µM; EC50 [14]: > 100 µM
Nc1nc(Cl)c2ncn(-c3cccc(CO)c3)c2n1 | 17 µM | 25 µM | > 100 µM | –
COc1ccc(C(C)=O)cc1-n1cnc2c(Cl)nc(C)nc21 | > 100 µM | – | > 100 µM | –
OCc1cccc(-n2cnc3c(Br)ncnc32)c1 | 22 µM | 29 µM | > 100 µM | –
CC(=O)c1cccc(Nc2ncnc(Cl)c2N)c1 | > 100 µM | – | > 100 µM | –
CC(=O)c1cccc(Nc2nc(C)nc(Cl)c2N)c1 | > 100 µM | – | > 100 µM | –
CC(=O)c1cccc(-n2c(C)nc3c(Cl)ncnc32)c1 | 12.2 µM | 22 µM | > 100 µM | –

Compound | EC50 [1] | EC90 [1] | CC50 at 72 h [3] | further results
CC(=O)c1cccc(-n2cnc3c(Cl)nc(C)nc32)c1 | 8.7 µM | 14 µM | > 100 µM | –
CC(=O)c1cccc(-n2c(C)nc3c(Cl)nc(C)nc32)c1 | 11 µM | 15 µM | > 100 µM | –
CC(=O)c1cccc(-n2c(=O)[nH]c3c(Cl)ncnc32)c1 | 9.3 µM | 18 µM | > 100 µM | –
OCc1cccc(-n2cnc3c(Cl)nc(Cl)nc32)c1 | > 8.8 µM | – | 8.8 µM | –
OCc1cccc(-n2cnc3cncnc32)c1 | > 100 µM | – | > 100 µM | –
CC(=O)c1ccc(-n2cnc3c(Cl)ncnc32)cc1 | 35.3 µM | 51 µM | > 100 µM | –
COC(=O)c1cccc(-n2cnc3c(Cl)ncnc32)c1 | 11.1 µM | 22 µM | > 100 µM | –
CC(=O)c1cccc(-n2c(=O)[nH]c3c(Cl)nc(C)nc32)c1 | 6.7 µM | 10 µM | > 100 µM | CC50 at 72 h [2]: > 250 µM; CC50 at 72 h [4]: > 250 µM; CC50 at 72 h [5]: > 250 µM
COc1ncnc2c1ncn2-c1cccc(CO)c1 | > 100 µM | – | > 100 µM | –
COc1cccc(Cn2cnc3c(Cl)ncnc32)c1 | 53 µM | 70 µM | > 100 µM | –
COc1ccc(C(C)=O)cc1-n1cnc2c(Cl)ncnc21 | > 57 µM | – | > 100 µM | –
Cc1nc(Cl)c2[nH]c(=O)n(-c3cccc(C(C)(C)O)c3)c2n1 | 22 µM | 29 µM | > 100 µM | –
OCc1cccc(-n2cnc3c(O)ncnc32)c1 | > 100 µM | – | > 100 µM | –
CC(=O)c1cccc(-n2nnc3c(Cl)nc(C)nc32)c1 | > 44 µM | – | 44 µM | –
CC(C)COc1cccc(-n2cnc3c(Cl)ncnc32)c1 | 29 µM | > 100 µM | > 100 µM | –
COc1cccc(-n2cnc3c(Cl)ncnc32)c1 | 12 µM | 22 µM | > 100 µM | –
Fc1cccc(F)c1[C@@H]1SCc2nc3cc(C(F)(F)F)ccc3n21 | 1.2 µM | – | > 100 µM | –
CC(C)S(=O)(=O)n1c(N)nc2ccc(/C(=N/O)c3ccccc3)cc21 [ENVIROXIME] | 0.7 µM | – | > 100 µM | –
